Publication PMC6055826 (Chemistry (Weinheim an Der Bergstrasse, Germany), 2018)

Columns and labels:
[1] = logD by reversed-phase HPLC; format: physicochemical; details: pH 7.5
[2] = Bidirectional Caco2 permeability assay, 24-well format; format: in vitro ADME; details: human, Caco-2
Method in brief: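 Caco-2 monolayers run bidirectionally in a 24-well format, measuring apparent permeability both apical-to-basolateral (A-B) and basolateral-to-apical (B-A). Efflux ratio calculated as Papp B-A divided by Papp A-B.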

[3] = Metabolic stability assay, pooled rat liver microsomes; format: in vitro ADME; details: predicted maximum oral bioavailability
Method in brief: (§1)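 Metabolic stability measured in vitro in pooled liver microsomes (human, rat or mouse) or freshly harvested rat hepatocytes.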

[4] = system: freshly harvested rat hepatocytes (rHep); assay: Metabolic stability assay, freshly harvested rat hepatocytes; format: in vitro ADME; details: predicted maximum oral bioavailability
Method in brief: as §1

[5] = Metabolic stability assay, pooled mouse liver microsomes; format: in vitro ADME; details: predicted maximum oral bioavailability
Method in brief: as §1

[6] = Metabolic stability assay, pooled human liver microsomes; format: in vitro ADME; details: predicted maximum oral bioavailability
Method in brief: as §1

Hydrolytic stability = format: physicochemical; details: for Recovery [%] (pH): 24 hours with stirring
Method in brief: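 Test compound stirred for 24 hours in buffer at each of three pH values: pH 1 in HCl buffer, pH 7 in phosphate-buffered saline, and pH 10 in sodium borate buffer. Stability expressed as recovery of test compound.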

[7] = pH 7 (phosphate-buffered saline)

| SMILES | chromatographic logD [1] | Papp A→B [2] [×10⁻⁶ cm/s] | efflux ratio [2] | F max (h/r/m)-LMs [%] [3] [%] | F max rHep [%] [4] [%] | F max (h/r/m)-LMs [%] [5] [%] | F max (h/r/m)-LMs [%] ([6]; listed as C00021) | Recovery [%] (pH) (Hydrolytic stability; pH 1 (HCl buffer)) | Recovery [%] (pH) (Hydrolytic stability; [7]) | Recovery [%] (pH) (Hydrolytic stability; pH 10 (sodium borate buffer)) | F max (h/r/m)-LMs [%] [6] [%] | hydrolytic stability (in words) (Hydrolytic stability; after 24 hours with stirring at pH 1, 7 and 10) | F max (h/r/m)-LMs [%] ([6]; listed as C00015) |
| --- | --- | --- | --- | --- | --- | --- | --- | --- | --- | --- | --- | --- | --- |
| O=S(=Nc1cccc(F)c1)(c1ccccc1)N1CCCCC1 (centres unmarked) [2 bc] | 4.3 | 25.2 | 0.45 | 0.5 | 2.1 | 16 | 8.3 | 100 (1) 100 (7) 100 (10) % | 100 (1) 100 (7) 100 (10) % | 100 (1) 100 (7) 100 (10) % |  |  |  |
| CN=S(=O)(c1ccccc1)N1CCCCC1 (centres unmarked) [2 cm] | 2.4 | 40.4 | 0.57 | 18 | 19 | 47 |  | 100 (1) 100 (7) 100 (10) % | 100 (1) 100 (7) 100 (10) % | 100 (1) 100 (7) 100 (10) % | 84 |  |  |
| O=S(=NC(F)(F)F)(c1ccccc1)N1CCCCC1 (centres unmarked) [2 cs, 1‐[S‐Phenyl‐N‐(trifluoromethyl)sulfonimidoyl]piperidine] | 3.7 | 19.2 | 0.7 | 10 | 6.8 | 9.3 |  | 56% | 100% | 91% | 19 | signs of hydrolysis at pH 1 and 10 |  |
| CS(=O)(=O)N=S(=O)(c1ccccc1)N1CCCCC1 (centres unmarked) [2 ea, N‐[Oxo(phenyl)(piperidin‐1‐yl)‐λ^6‐sulfanylidene]methanesulfonamide] | 2 | 36.3 | 0.67 | 33 | 20 | 83 |  | 100 (1) 100 (7) 100 (10) % | 100 (1) 100 (7) 100 (10) % | 100 (1) 100 (7) 100 (10) % |  |  | 100 |
